Screening results (PubChem)
A selection: hits, their analogues and other compounds. The true share with any hit is near 1.9%.
LMPTP block – LMPTP phosphatase inhibitors, primary screen, biochemical, fluorescence intensity, uHTS. Low molecular weight phosphotyrosine protein phosphatase (Homo sapiens), P24666. recombinant LMPTP-A, OMFP fluorogenic substrate. inhibition, % at 20 µM. 360,000 compounds, 0.22% hits;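 active = compounds that cut the enzyme signal by at least half of the control window in the single-dose screen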;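 note: plate controls were DMSO wells with enzyme plus substrate for no effect and substrate without enzyme for full effect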
Target sequence (P24666 whole entry, looked up): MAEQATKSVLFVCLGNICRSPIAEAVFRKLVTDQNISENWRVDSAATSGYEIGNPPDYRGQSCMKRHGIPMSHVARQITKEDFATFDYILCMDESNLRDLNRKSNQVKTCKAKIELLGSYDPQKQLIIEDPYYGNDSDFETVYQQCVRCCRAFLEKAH
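Assay system: LMPTP-A, protein tyrosine phosphatase of low molecular weight / Medium: pH 6.0 Bis-Tris buffer with DTT and Triton X-100 / Schedule: 50 min enzyme reaction at room temperature, protected from light / Measured by: endpoint fluorescence intensity from OMFP dephosphorylation / Read-out basis: % inhibition relative to no-enzyme and uninhibited control wells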
Scp-1 inhibitor – Scp-1 phosphatase inhibitors, primary screen, biochemical, colorimetric, uHTS; inhibition, % at 20 µM; Recombinant Scp1, phosphopeptide, malachite green phosphate absorbance; AID 493091, 2011; 340,000 compounds, 0.88% hits;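 active = inhibition above about 50% at 20 µM, limit read from the data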;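 note: plate controls were DMSO wells with enzyme for no effect and wells lacking enzyme for full effect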
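Material: truncated SCP-1 phosphatase (76-261aa) / Buffer or medium: 50 mM Tris acetate pH 5.5, 0.005% Tween-20, 10 mM MgCl2 / Compound dosing: one concentration, 20 µM, with 1.0% DMSO / Incubation: 45 min room-temperature reaction, 5 min colour, 30 min stabiliser / Detection: colorimetric free-phosphate detection, absorbance 630 nm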
DNMT1 block – human DNMT1 methyltransferase inhibitors, primary screen, biochemical, molecular beacon, fluorescence, HinP1I cleavage, uHTS; 360,000 compounds, 0.83% hits; DNA (cytosine-5)-methyltransferase 1 (Homo sapiens), P26358; AID 588458, 2011; inhibition (reported as % activation of signal), % at 10 µM; in the data active = inhibition above about 50%
STEP block – STEP phosphatase inhibitors, primary screen, biochemical, fluorescence intensity, uHTS; inhibition, % at 20 µM; AID 588621, 2011; 360,000 compounds, 0.25% hits; recombinant STEP, OMFP fluorogenic substrate;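 active = inhibition at 20 µM, scaled per plate between control wells, above about 37%, limit read from the data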;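 note: 0% = DMSO with enzyme and substrate and 100% = substrate only without enzyme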
Target sequence (P54829 whole entry, looked up): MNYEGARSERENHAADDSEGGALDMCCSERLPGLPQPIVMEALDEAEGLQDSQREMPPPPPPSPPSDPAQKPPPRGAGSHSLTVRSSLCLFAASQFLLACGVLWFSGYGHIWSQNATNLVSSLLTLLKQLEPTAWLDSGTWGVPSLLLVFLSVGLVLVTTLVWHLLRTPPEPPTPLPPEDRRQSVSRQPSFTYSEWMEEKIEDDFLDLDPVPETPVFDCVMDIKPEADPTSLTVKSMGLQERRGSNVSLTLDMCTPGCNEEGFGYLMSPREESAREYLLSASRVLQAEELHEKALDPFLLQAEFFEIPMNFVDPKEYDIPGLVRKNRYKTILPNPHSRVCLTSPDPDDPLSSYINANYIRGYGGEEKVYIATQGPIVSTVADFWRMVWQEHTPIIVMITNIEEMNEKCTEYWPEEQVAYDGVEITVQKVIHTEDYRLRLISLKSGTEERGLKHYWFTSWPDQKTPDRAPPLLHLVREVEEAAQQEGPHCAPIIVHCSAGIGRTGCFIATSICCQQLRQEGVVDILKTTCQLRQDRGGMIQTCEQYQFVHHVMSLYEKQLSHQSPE
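System: STEP (striatal-enriched tyrosine phosphatase) enzyme, cell-free; medium: Bis-Tris pH 6.0 buffer with DTT, detergent; dosing: 20 µM, 1% DMSO; times: reaction 20 min, ambient temperature; detection: fluorescence, 480/540 nm; read-out basis: normalized % inhibition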
CSN deneddyl inh – inhibitors of CSN-mediated cullin deneddylation, primary screen, biochemical, fluorescence polarization, uHTS | Purified CSN, SCF-Nedd8-OG deneddylation | 360,000 compounds, 0.38% hits | COP9 signalosome complex subunit 5 (Homo sapiens), Q92905 | inhibition, % at 12.5 µM | AID 651999, 2013;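 active = pattern-corrected inhibition above about 35%, with an unprinted fluorescence ratio check between 0.5 and 1.5, limit read from the data, passing the limit was not always enough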;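 note: 0% = enzyme with substrate and 100% = substrate without enzyme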
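Assay system: purified human Csn5 enzyme expressed in HEK293T cells; measure: % inhibition; also added: SCFSkp2-Nedd8OG substrate at 10 nM final; technique: fluorescence polarization; times: reaction 90 min, room temperature; medium: Tris buffer pH 7.5, NaCl, DTT, Tween-20, trehalose, ovalbumin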
SUMO1-SIM PPI – modulators of SUMO1 protein-protein interactions, primary screen, biochemical, uHTS. Small ubiquitin-related modifier 1 (Homo sapiens), P63165. SUMO1 binding to a labelled peptide, TR-FRET, 1 h. inhibition, % at 20 µM. 360,000 compounds, 0.33% hits. AID 602429, 2012; in the data active = inhibition above about 37%
Scp1 confirm – Scp-1 phosphatase inhibitors, retest, confirmation, biochemical, colorimetric, single concentration; shares compounds with Scp-1 inhibitor; inhibition, % at 20 µM; AID 540281, 2011; recombinant SCP-1 catalytic domain, phosphate release, malachite green absorbance; 2,500 compounds, 61% hits;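 note: plate controls were DMSO with enzyme for no effect and buffer wells lacking enzyme for full effect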
Scp-1 MG ctr – colorimetric readout interference by compounds, confirmation, artefact control for Scp-1 inhibitor project, biochemical, single concentration; Colorimetric interference counterscreen, malachite green absorbance 630 nm; apparent inhibition (interference), % at 20 µM; shares compounds with Scp-1 inhibitor; 2,500 tested, under 10 active;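 note: compounds added after enzyme reaction finished so only phosphate colour detection is probed; plate controls were DMSO wells with completed Scp-1 reaction for no effect and substrate wells lacking enzyme for full effect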
Scp-1 Tm shift – Scp-1 binding by thermal shift, confirmation, orthogonal assay for Scp-1 inhibitor project, biophysical, differential scanning fluorimetry | shares compounds with Scp-1 inhibitor | Recombinant SCP1, Sypro Orange thermal shift Tm | thermal shift relative to vanadate control, % at 40 µM | 1,500 compounds, 25% hits;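 active = substances whose mean melting-temperature shift, as a percentage of the reference inhibitor's shift, reaches about 5.3%, limit read from the data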;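 note: 0% = Tm of DMSO wells and 100% = Tm with sodium orthovanadate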
Active calls of the source: *.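 Rule for the calls, unless noted: active = inhibition of at least 30% at 20 µM; inactive = the rest.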

`CCOC(=O)c1cncn1[C@@H](C)c1ccccc1` gave LMPTP block -1, Scp-1 inhibitor -9, DNMT1 block 3, STEP block -2, CSN deneddyl inh 2 and SUMO1-SIM PPI 0.
Screening O=[N+]([O-])c1cc(S(=O)(=O)c2ccc(O)c([N+](=O)[O-])c2)ccc1O returned LMPTP block -3, Scp-1 inhibitor 56*, DNMT1 block 41, STEP block 2, CSN deneddyl inh 19, SUMO1-SIM PPI 33, Scp1 confirm 61*, Scp-1 MG ctr -8 and Scp-1 Tm shift 17*.
`Cc1cc(C(C#N)c2ccc(Cl)cc2)c(Cl)cc1NC(=O)c1cc(I)cc(I)c1O` (stereo unspecified) gave LMPTP block 6, Scp-1 inhibitor 9, DNMT1 block 74*, STEP block 10, CSN deneddyl inh 12 and SUMO1-SIM PPI 51*.
Screening COC(=O)C1=C(c2ccc(OCc3ccccc3)c(F)c2)C[C@@H]2CC[C@H]1N2C returned LMPTP block 0, DNMT1 block -2, STEP block 1, CSN deneddyl inh -2 and SUMO1-SIM PPI -3.
CC1=C(C)CN2CC(C#N)=C(N)C2C1 (stereo unspecified) was read as LMPTP block 2, DNMT1 block -10, STEP block 0, CSN deneddyl inh -7 and SUMO1-SIM PPI 7.
For COc1ccc(/C=C/C=C2C(=O)NC(=S)NC2=O)cc1 the results were LMPTP block 0, Scp-1 inhibitor 50*, DNMT1 block 10, STEP block 2, CSN deneddyl inh 11, SUMO1-SIM PPI 15, Scp1 confirm 14 and Scp-1 MG ctr -8.
For COc1ccccc1NC(=O)c1cn(CCC#N)nc1-c1cccc(Cl)c1 the results were LMPTP block 1, Scp-1 inhibitor -6, DNMT1 block -3, STEP block -1, CSN deneddyl inh 2 and SUMO1-SIM PPI 3.
CC12CC(=O)C3C(CCC4CC(=O)C=CC43C)C1CCC2=O (stereo unspecified) was read as LMPTP block -1, Scp-1 inhibitor -12, DNMT1 block 5, STEP block 0, CSN deneddyl inh 2 and SUMO1-SIM PPI -3.
Screening COC(=O)c1nc(-c2ccc3c(n2)C(=O)C(N)=C(OC)C3=O)c(N)c(-c2ccc(OC)c(OC)c2O)c1C returned LMPTP block 1, Scp-1 inhibitor -8, DNMT1 block 86*, STEP block 3, CSN deneddyl inh 6 and SUMO1-SIM PPI 14.
Screening O=[N+]([O-])c1cccc(O)c1 returned LMPTP block -2, Scp-1 inhibitor -3, DNMT1 block 0, STEP block -2, CSN deneddyl inh 0 and SUMO1-SIM PPI -14.
Screening C[N+](C)(C)c1ccccc1 returned LMPTP block -1, Scp-1 inhibitor 52*, DNMT1 block -1, STEP block -3, CSN deneddyl inh -3, SUMO1-SIM PPI 0, Scp1 confirm 17 and Scp-1 MG ctr -11.
Screening C[CH2][Hg][S]c1ccccc1C(=O)O returned LMPTP block 2, Scp-1 inhibitor 101*, DNMT1 block 26, STEP block 2, CSN deneddyl inh -3 and SUMO1-SIM PPI 10.
Cc1cc(C)cc(N2C(=O)NC(=O)/C(=C\c3cccn3-c3ccccc3)C2=O)c1 was read as LMPTP block -2, Scp-1 inhibitor 3, DNMT1 block 3, STEP block 1, CSN deneddyl inh -10 and SUMO1-SIM PPI 5.
For CN1CCN(C(=O)COc2ccc(N(C)S(=O)(=O)c3ccc(F)cc3)cc2)CC1 the results were LMPTP block 0, Scp-1 inhibitor 68*, DNMT1 block -1, STEP block -3, CSN deneddyl inh -2, SUMO1-SIM PPI -1, Scp1 confirm -10 and Scp-1 MG ctr -11.
Screening C[C@]12CCC3C(C(=O)C[C@H]4C[C@@H](O)CC[C@]34C)C1CCC2=O (stereo partly specified) returned LMPTP block -2, Scp-1 inhibitor 3, DNMT1 block 2, STEP block -1, CSN deneddyl inh -3 and SUMO1-SIM PPI 5.
Nc1ccc(CC2=NCCN2)cc1 was read as LMPTP block -4, Scp-1 inhibitor -18, DNMT1 block 57*, STEP block 0, CSN deneddyl inh 1 and SUMO1-SIM PPI -8.
Screening CN(C)c1ccc(/C=C2\C(=O)NC(=O)N(CCc3ccc(F)cc3)C2=O)cc1 returned LMPTP block 1, Scp-1 inhibitor 17, DNMT1 block -5, STEP block 2, CSN deneddyl inh 22 and SUMO1-SIM PPI -3.
Screening CC(C)[N+](C)(CCC(C(N)=O)(c1ccccc1)c1ccccc1)C(C)C returned LMPTP block -1, Scp-1 inhibitor 99*, DNMT1 block 3, STEP block -1, CSN deneddyl inh -1, SUMO1-SIM PPI 1, Scp1 confirm 91*, Scp-1 MG ctr -7 and Scp-1 Tm shift -12.
COc1cc2c(cc1OC)C13CCN4CC5CCOC6CC(=O)N2C1C6C5CC43 (stereo unspecified) was read as LMPTP block -1, Scp-1 inhibitor -15, DNMT1 block -1, STEP block -2, CSN deneddyl inh 0 and SUMO1-SIM PPI 7.
`CCOc1cc(C=C2C(=O)NC(=S)NC2=O)ccc1O` gave LMPTP block 2, Scp-1 inhibitor 50, DNMT1 block -4, STEP block -3, CSN deneddyl inh 0, SUMO1-SIM PPI -3, Scp1 confirm 7 and Scp-1 MG ctr -16.
